# Data reported in ChEMBL document CHEMBL1145781, “Synthesis and structure-activity relationships of 5-amino-6-fluoro-1-[(1R,2S)-2-fluorocyclopropan-1-yl]-8-methylquinolonecarboxylic acid antibacterials having fluorinated 7-[(3R)-3-(1-aminocyclopropan-1-yl)pyrrolidin-1-yl] substituents” (J Med Chem, 2003).
# Experiments:
# Streptococcus mitis = test: Antibacterial activity was determined against Streptococcus mitis IID685 strain after incubation at 37 degrees C for 18 h; type: functional
# Streptococcus pyogenes = test: Antibacterial activity was determined against Streptococcus pyogenes G-36 strain after incubation at 37 degrees C for 18 h; type: functional
# Klebsiella pneumoniae = test: Antibacterial activity was determined against Klebsiella pneumoniae type II strain after incubation at 37 degrees C for 18 h; type: functional
# [1] = tested on: Staphylococcus epidermidis; test: Antibacterial activity was determined against Staphylococcus epidermis 56500 strain after incubation at 37 degrees C for 18 h; type: functional
# Escherichia coli = test: Antibacterial activity was determined against Escherichia coli NIHJ strain after incubation at 37 degrees C for 18 h; type: functional
# Streptococcus pneumoniae [2] = test: Antibacterial activity was determined against Streptococcus pneumoniae J-24 strain after incubation at 37 degrees C for 18 h; type: functional
# [3] = Mortality was determined after 100 mg/kg dose administered intravenously to 5-week old male mice at a speed of 0.2 mL/min counted on day 7 for total 5 mice; type: ADME, organism-based; design: dose 100 mg/kg, route intravenous; conditions: mouse, in vivo, iv
# Summary of the method: (§1)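 Male Slc:ddY mice, 5 weeks old. Compound dissolved in 0.1 N NaOH in saline at varied concentrations and given as a single IV injection at 0.2 mL/min, total volume 10 mL/kg body weight. Deaths counted on day 7 and reported as dead/tested.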
# Staphylococcus aureus [4] = test: Antibacterial activity was determined against Staphylococcus aureus FDA 209-P strain after incubation at 37 degrees C for 18 h; type: functional
# [5] = Solubility was determined in water; type: physicochemical
# [6] = Mortality was determined after 150 mg/kg dose administered intravenously to 5-week old male mice at a speed of 0.2 mL/min counted on day 7 for total 2 mice; type: ADME, organism-based; design: dose 150 mg/kg, route intravenous; conditions: mouse, in vivo, iv; summary of the method: as §1
# Enterococcus faecalis = test: Antibacterial activity was determined against Enterococcus faecalis ATCC 19433 strain after incubation at 37 degrees C for 18 h; type: functional; conditions: ATCC 19433, 18 h
# [7] = Toxicity was determined as presence of micronucleated reticulocytes (MNRET) in blood at 24 and 48 hr after 100 mg/kg dose administered intravenously to 5-week old male mice; positive.; type: organism-based; design: dose 100 mg/kg, route intravenous; conditions: mouse, in vivo, iv
# Pseudomonas aeruginosa = test: Antibacterial activity was determined against Pseudomonas aeruginosa PAO1 strain after incubation at 37 degrees C for 18 h; type: functional
# [8] = Toxicity was determined as presence of micronucleated reticulocytes (MNRET) in blood at 24 and 48 hr after 100 mg/kg dose administered intravenously to 5-week old male mice; negative.; type: organism-based; design: dose 100 mg/kg, route intravenous; conditions: mouse, in vivo, iv
# [9] = Mortality was determined after 50 mg/kg dose administered intravenously to 5-week old male mice at a speed of 0.2 mL/min counted on day 7 for total 5 mice; type: ADME, organism-based; design: dose 50 mg/kg, route intravenous; conditions: mouse, in vivo, iv; summary of the method: as §1
# [10] = Toxicity was determined as presence of micronucleated reticulocytes (MNRET) in blood at 24 and 48 hr after 50 mg/kg dose administered intravenously to 5-week old male mice.; conditions: mouse, in vivo, iv
# [11] = Mortality was determined after 100 mg/kg dose administered intravenously to 5-week old male mice at a speed of 0.2 mL/min counted on day 7 for total 2 mice; type: ADME, organism-based; design: dose 100 mg/kg, route intravenous; conditions: mouse, in vivo, iv; summary of the method: as §1
# [12] = Total concentration in serum was determined after 6 hr of intravenous administration to rats (n=4) at dose of 20 mg/kg; type: ADME, organism-based; design: time < 6 hr, dose 20 mg/kg, route intravenous; conditions: rat
# [13] = Ratio of total concentration in liver to that of serum after 6 hr of intravenous administration to rats (n=4) at dose of 20 mg/kg; type: ADME, organism-based; design: dose 20 mg/kg, route intravenous; conditions: rat
# [14] = Half life in liver was determined after intravenous administration to rats (n=4) at dose of 20 mg/kg; type: ADME, organism-based; design: dose 20 mg/kg, route intravenous; conditions: rat
# Streptococcus pneumoniae [15] = test: Antibacterial activity was determined against clinically isolated penicillin resistant Streptococcus pneumoniae (PRSP) strains (50 strains); type: functional
# [16] = Lung concentration was determined after 5 min. of intravenous administration to rats (n=4) at dose of 20 mg/kg; type: ADME, organism-based; design: dose 20 mg/kg, route intravenous; conditions: rat
# Enterococcus sp. [17] = test: Antibacterial activity was determined against clinically isolated vancomycin-B resistant enterococci (VRE) strains (10 strains); type: functional
# [18] = Serum concentration was determined after 5 min. of intravenous administration to rats (n=4) at dose of 20 mg/kg; type: ADME, organism-based; design: dose 20 mg/kg, route intravenous; conditions: rat
# Rattus norvegicus = test: Ratio of total concentration in serum to that of serum after 6 hr of intravenous administration to rats (n=4) at dose of 20 mg/kg; type: ADME, organism-based; design: dose 20 mg/kg, route intravenous; conditions: in vivo
# [19] = Kidney concentration was determined after 5 min. of intravenous administration to rats (n=4) at dose of 20 mg/kg; type: ADME, organism-based; design: dose 20 mg/kg, route intravenous; conditions: rat
# [20] = Mortality was determined after 150 mg/kg dose administered intravenously to 5-week old male mice at a speed of 0.2 mL/min counted on day 7 for total 5 mice; type: ADME, organism-based; design: dose 150 mg/kg, route intravenous; conditions: mouse, in vivo, iv; summary of the method: as §1
# [21] = Half life in lung was determined after intravenous administration to rats (n=4) at dose of 20 mg/kg; type: ADME, organism-based; design: dose 20 mg/kg, route intravenous; conditions: rat
# [22] = Liver concentration was determined after 5 min. of intravenous administration to rats (n=4) at dose of 20 mg/kg; type: ADME, organism-based; design: dose 20 mg/kg, route intravenous; conditions: rat
# [23] = Total concentration in liver was determined after 6 hr of intravenous administration to rats (n=4) at dose of 20 mg/kg; type: ADME, organism-based; design: time < 6 hr, dose 20 mg/kg, route intravenous; conditions: rat
# [24] = Total concentration in lung was determined after 6 hr of intravenous administration to rats (n=4) at dose of 20 mg/kg; type: ADME, organism-based; design: time < 6 hr, dose 20 mg/kg, route intravenous; conditions: rat
# [25] = Half life in kidney was determined after intravenous administration to rats (n=4) at dose of 20 mg/kg; type: ADME, organism-based; design: dose 20 mg/kg, route intravenous; conditions: rat
# Staphylococcus aureus [26] = test: Antibacterial activity was determined against clinically isolated Levofloxacin-methicillin resistant Staphylococcus aureus (LVFX-r MRSA) strains (74 strains); type: functional
# [27] = Ratio of total concentration in kidney to that of serum after 6 hr of intravenous administration to rats (n=4) at dose of 20 mg/kg; type: ADME, organism-based; design: dose 20 mg/kg, route intravenous; conditions: rat
# [28] = Half life in serum was determined after intravenous administration to rats (n=4) at dose of 20 mg/kg; type: ADME, organism-based; design: dose 20 mg/kg, route intravenous; conditions: rat
# [29] = Total concentration in kidney was determined after 6 hr of intravenous administration to rats (n=4) at dose of 20 mg/kg; type: ADME, organism-based; design: time < 6 hr, dose 20 mg/kg, route intravenous; conditions: rat
# Enterococcus sp. [30] = test: Antibacterial activity was determined against clinically isolated vancomycin-A resistant enterococci (VRE) strains (33 strains); type: functional
# [31] = Toxicity was determined as presence of micronucleated reticulocytes (MNRET) in blood at 24 and 48 h after 150 mg/kg dose administered intravenously to 5-week old male mice; negative.; type: organism-based; design: dose 150 mg/kg, route intravenous; conditions: mouse, in vivo, iv
# [32] = Ratio of total concentration in lung to that of serum after 6 hr of intravenous administration to rats (n=4) at dose of 20 mg/kg; type: ADME, organism-based; design: dose 20 mg/kg, route intravenous; conditions: rat
structure (smiles),measurement,setting,value
Cc1c(N2CC[C@@H](C3(N)CC3)C2)c(F)c(N)c2c(=O)c(C(=O)O)cn([C@@H]3C[C@@H]3F)c12,MIC,Streptococcus mitis,≤ 0.003 µg/mL
same,MIC,Streptococcus pyogenes,≤ 0.003 µg/mL
same,MIC,Klebsiella pneumoniae,0.025 µg/mL
same,MIC,[1],≤ 0.003 µg/mL
same,MIC,Escherichia coli,≤ 0.003 µg/mL
same,MIC,Streptococcus pneumoniae [2],≤ 0.003 µg/mL
same,Dead,[3],0
same,MIC,Staphylococcus aureus [4],≤ 0.003 µg/mL
same,solubility,[5],39 µg/mL
same,Dead,[6],2
same,MIC,Enterococcus faecalis,0.013 µg/mL
same,Toxicity,[7],Toxic
same,MIC,Pseudomonas aeruginosa,0.1 µg/mL
Cc1c(N2C[C@H](C3(N)CC3)C(F)(F)C2)c(F)c(N)c2c(=O)c(C(=O)O)cn([C@@H]3C[C@@H]3F)c12,MIC,Streptococcus mitis,≤ 0.003 µg/mL
same,MIC,Streptococcus pyogenes,≤ 0.003 µg/mL
same,MIC,Klebsiella pneumoniae,0.013 µg/mL
same,MIC,[1],≤ 0.003 µg/mL
same,MIC,Escherichia coli,≤ 0.003 µg/mL
same,MIC,Streptococcus pneumoniae [2],≤ 0.003 µg/mL
same,Toxicity,[8],Non-toxic
same,Dead,[3],1
same,MIC,Staphylococcus aureus [4],≤ 0.003 µg/mL
same,Dead,[6],2
same,MIC,Enterococcus faecalis,0.013 µg/mL
same,MIC,Pseudomonas aeruginosa,0.2 µg/mL
Cc1c(N2CC[C@@H]([C@H](C)N)C2)c(F)c(N)c2c(=O)c(C(=O)O)cn([C@@H]3C[C@@H]3F)c12,MIC,Streptococcus mitis,≤ 0.003 µg/mL
same,MIC,Streptococcus pyogenes,≤ 0.003 µg/mL
same,Dead,[9],1
same,MIC,Klebsiella pneumoniae,0.025 µg/mL
same,MIC,[1],≤ 0.003 µg/mL
same,Toxicity,[10],Toxic
same,MIC,Escherichia coli,≤ 0.003 µg/mL
same,MIC,Streptococcus pneumoniae [2],≤ 0.003 µg/mL
same,Dead,[11],2
same,MIC,Staphylococcus aureus [4],≤ 0.003 µg/mL
same,solubility,[5],95 µg/mL
same,Dead,[6],2
same,MIC,Enterococcus faecalis,0.025 µg/mL
same,MIC,Pseudomonas aeruginosa,0.05 µg/mL
Cc1c(N2C[C@@H](F)[C@@H](C3(N)CC3)C2)c(F)c(N)c2c(=O)c(C(=O)O)cn([C@@H]3C[C@@H]3F)c12 [DQ-113],MIC,Streptococcus mitis,≤ 0.003 µg/mL
same,AUC at 6 h,[12],9300 ng·h/mL
same,Kp at 6 h,[13],3.9
same,MIC,Streptococcus pyogenes,≤ 0.003 µg/mL
same,half-life,[14],1.3 h
same,MIC,Klebsiella pneumoniae,0.013 µg/mL
same,MIC50,Streptococcus pneumoniae [15],≤ 0.008 µg/mL
same,MIC90,Streptococcus pneumoniae [15],0.015 µg/mL
same,MIC,[1],≤ 0.003 µg/mL
same,concentration at 5 min,[16],22000 ng/mL
same,MIC50,Enterococcus sp. [17],0.25 µg/mL
same,MIC90,Enterococcus sp. [17],0.25 µg/mL
same,concentration at 5 min,[18],11100 ng/mL
same,MIC,Escherichia coli,≤ 0.003 µg/mL
same,Ratio,Rattus norvegicus,1
same,concentration at 5 min,[19],33700 ng/mL
same,Dead,[20],0
same,half-life,[21],0.9 h
same,concentration at 5 min,[22],46200 ng/mL
same,MIC,Streptococcus pneumoniae [2],≤ 0.003 µg/mL
same,AUC at 6 h,[23],36000 ng·h/mL
same,AUC at 6 h,[24],37900 ng·h/mL
same,MIC,Staphylococcus aureus [4],≤ 0.003 µg/mL
same,half-life,[25],1.3 h
same,MIC50,Staphylococcus aureus [26],0.12 µg/mL
same,MIC90,Staphylococcus aureus [26],0.5 µg/mL
same,Kp at 6 h,[27],3.7
same,half-life,[28],1.1 h
same,solubility,[5],291 µg/mL
same,AUC at 6 h,[29],34800 ng·h/mL
same,MIC50,Enterococcus sp. [30],0.25 µg/mL
same,MIC90,Enterococcus sp. [30],2 µg/mL
same,MIC,Enterococcus faecalis,0.025 µg/mL
same,MIC,Pseudomonas aeruginosa,0.39 µg/mL
same,Toxicity,[31],Non-toxic
same,Kp at 6 h,[32],4.1
